Reference: ChEMBL document CHEMBL1811814, “Synthesis and evaluation of indole, pyrazole, chromone and pyrimidine based conjugates for tumor growth inhibitory activities--development of highly efficacious cytotoxic agents” (Eur J Med Chem, 2010)

Assays:
Type in all cases: functional
Parameters in all cases: scale not given: the % may be the effect or the level left
HL-60(TB) = assay: Growth inhibition of human HL-60(TB) cells assessed tumor cell growth at 10^-5 M
In short: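 HL-60(TB), part of the 60-line panel, tested at a single concentration of 10^-5 M. The read-out is percent tumor cell growth relative to untreated growth.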

K562 = assay: Growth inhibition of human K562 cells assessed tumor cell growth at 10^-5 M
In short: (§1)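 NCI 60-human-tumor-cell-line panel screen. Each compound was tested at a single concentration of 10^-5 M, and percent growth of tumor cells was recorded for each cell line. Growth inhibition was expressed from these percent-growth values.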

MOLT-4 = assay: Growth inhibition of human MOLT4 cells assessed tumor cell growth at 10^-5 M; in short: as §1
[1] = Growth inhibition of human […] cells assessed tumor cell growth at 10^-5 M; in short: as §1
SR = assay: Growth inhibition of human SR cells assessed tumor cell growth at 10^-5 M
In short: (§2)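 Single-dose screen at 10^-5 M across the 60 human tumor cell line panel, run to NCI standards. The value is the percent growth of each cell line in the presence of compound. Compounds active at this dose moved on to five-concentration testing (10^-4 to 10^-8 M).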

A549 = assay: Growth inhibition of human A549 cells assessed tumor cell growth at 10^-5 M; in short: as §1
EKVX = assay: Growth inhibition of human EKVX cells assessed tumor cell growth at 10^-5 M; in short: as §1
HOP-62 = assay: Growth inhibition of human HOP62 cells assessed tumor cell growth at 10^-5 M; in short: as §1
NCI-H226 = assay: Growth inhibition of human NCI-H226 cells assessed tumor cell growth at 10^-5 M; in short: as §1
NCI-H23 = assay: Growth inhibition of human NCI-H23 cells assessed tumor cell growth at 10^-5 M; in short: as §1
NCI-H322M = assay: Growth inhibition of human NCI-H322M cells assessed tumor cell growth at 10^-5 M; in short: as §1
NCI-H460 = assay: Growth inhibition of human NCI-H460 cells assessed tumor cell growth at 10^-5 M; in short: as §1
NCI-H522 = assay: Growth inhibition of human NCI-H522 cells assessed tumor cell growth at 10^-5 M; in short: as §1
COLO 205 = assay: Growth inhibition of human COLO205 cells assessed tumor cell growth at 10^-5 M; in short: as §1
HCT-116 = assay: Growth inhibition of human HCT116 cells assessed tumor cell growth at 10^-5 M; in short: as §1
HCT-15 = assay: Growth inhibition of human HCT15 cells assessed tumor cell growth at 10^-5 M; in short: as §1
HT-29 = assay: Growth inhibition of human HT-29 cells assessed tumor cell growth at 10^-5 M; in short: as §1
KM12 = assay: Growth inhibition of human KM12 cells assessed tumor cell growth at 10^-5 M; in short: as §1
SW-620 = assay: Growth inhibition of human SW620 cells assessed tumor cell growth at 10^-5 M; in short: as §2
SF-268 = assay: Growth inhibition of human SF268 cells assessed tumor cell growth at 10^-5 M; in short: as §1
SF-295 = assay: Growth inhibition of human SF295 cells assessed tumor cell growth at 10^-5 M; in short: as §1
SF-539 = assay: Growth inhibition of human SF539 cells assessed tumor cell growth at 10^-5 M; in short: as §1
SNB-19 = assay: Growth inhibition of human SNB19 cells assessed tumor cell growth at 10^-5 M; in short: as §2
SNB-75 = assay: Growth inhibition of human SNB75 cells assessed tumor cell growth at 10^-5 M; in short: as §2
U-251 = assay: Growth inhibition of human U251 cells assessed tumor cell growth at 10^-5 M; in short: as §2
LOX IMVI = assay: Growth inhibition of human LOXIMVI cells assessed tumor cell growth at 10^-5 M; in short: as §1
Malme-3M = assay: Growth inhibition of human MALME-3M cells assessed tumor cell growth at 10^-5 M; in short: as §1
M14 = assay: Growth inhibition of human M14 cells assessed tumor cell growth at 10^-5 M; in short: as §1
MDA-MB-435 = assay: Growth inhibition of human MDA-MB-435 cells assessed tumor cell growth at 10^-5 M; in short: as §1
SK-MEL-2 = assay: Growth inhibition of human SK-MEL-2 cells assessed tumor cell growth at 10^-5 M; in short: as §1
SK-MEL-28 = assay: Growth inhibition of human SK-MEL-28 cells assessed tumor cell growth at 10^-5 M; in short: as §1
SK-MEL-5 = assay: Growth inhibition of human SK-MEL-5 cells assessed tumor cell growth at 10^-5 M; in short: as §1
UACC-62 = assay: Growth inhibition of human UACC62 cells assessed tumor cell growth at 10^-5 M; in short: as §2
IGROV-1 = assay: Growth inhibition of human IGROV1 cells assessed tumor cell growth at 10^-5 M; in short: as §1
OVCAR-3 = assay: Growth inhibition of human OVCAR3 cells assessed tumor cell growth at 10^-5 M; in short: as §1
OVCAR-4 = assay: Growth inhibition of human OVCAR4 cells assessed tumor cell growth at 10^-5 M; in short: as §1
OVCAR-5 = assay: Growth inhibition of human OVCAR5 cells assessed tumor cell growth at 10^-5 M; in short: as §1
OVCAR-8 = assay: Growth inhibition of human OVCAR8 cells assessed tumor cell growth at 10^-5 M; in short: as §1
NCI/ADR-RES = assay: Growth inhibition of human NCI/ADR-RES cells assessed tumor cell growth at 10^-5 M; in short: as §1
SK-OV-3 = assay: Growth inhibition of human SKOV3 cells assessed tumor cell growth at 10^-5 M; in short: as §1
786-0 = assay: Growth inhibition of human 786-0 cells assessed tumor cell growth at 10^-5 M; in short: as §1
A498 = assay: Growth inhibition of human A498 cells assessed tumor cell growth at 10^-5 M; in short: as §1
ACHN = assay: Growth inhibition of human ACHN cells assessed tumor cell growth at 10^-5 M; in short: as §1
CAKI-1 = assay: Growth inhibition of human Caki1 cells assessed tumor cell growth at 10^-5 M; in short: as §1
RXF 393 = assay: Growth inhibition of human RXF393 cells assessed tumor cell growth at 10^-5 M; in short: as §1
SN12C = assay: Growth inhibition of human SN12C cells assessed tumor cell growth at 10^-5 M; in short: as §1
TK-10 = assay: Growth inhibition of human TK10 cells assessed tumor cell growth at 10^-5 M; in short: as §2
UO-31 = assay: Growth inhibition of human UO31 cells assessed tumor cell growth at 10^-5 M; in short: as §2
PC-3 = assay: Growth inhibition of human PC3 cells assessed tumor cell growth at 10^-5 M; in short: as §1
DU-145 = assay: Growth inhibition of human DU145 cells assessed tumor cell growth at 10^-5 M; in short: as §1
MCF7 = assay: Growth inhibition of human MCF7 cells assessed tumor cell growth at 10^-5 M; in short: as §1
MDA-MB-231 = assay: Growth inhibition of human MDA-MB-231 cells assessed tumor cell growth at 10^-5 M; in short: as §1
[2] = Growth inhibition of human Hs 578T cells assessed tumor cell growth at 10^-5 M; in short: as §1
T47D = assay: Growth inhibition of human T47D cells assessed tumor cell growth at 10^-5 M; in short: as §2
MDA-MB-468 = assay: Growth inhibition of human MDA-MB-468 cells assessed tumor cell growth at 10^-5 M; in short: as §1

Molecule `O=C1/C(=C\c2cn(C(=O)c3ccc(Cl)cc3)c3ccccc23)c2ccccc2N1C(=O)c1ccc(Cl)cc1` has an Activity (HL-60(TB)) of 54.1%, an Activity (K562) of 83.8% and an Activity (MOLT-4) of 61.5%. The Activity [1] was 57.4%, the Activity (SR) was 56.1% and the Activity (A549) was 63.2%. For the same molecule, the Activity (EKVX) was 70.7%, the Activity (HOP-62) was 61.3% and the Activity (NCI-H226) was 89.4%. It also gave an Activity (NCI-H23) of 83.1%, an Activity (NCI-H322M) of 98.5% and an Activity (NCI-H460) of 86%. For the same molecule, the Activity (NCI-H522) was 6%, the Activity (COLO 205) was 104.7% and the Activity (HCT-116) was 65.1%. The Activity (HCT-15) was 65.8%, the Activity (HT-29) was 70.4% and the Activity (KM12) was 24.2%. The Activity (SW-620) was 93.1%, the Activity (SF-268) was 77.5% and the Activity (SF-295) was 101.9%. For the same molecule, the Activity (SF-539) was 67.3%, the Activity (SNB-19) was 98.2% and the Activity (SNB-75) was 54.4%. It also gave an Activity (U-251) of 74.1%, an Activity (LOX IMVI) of 67.7% and an Activity (Malme-3M) of 126%. For the same molecule, the Activity (M14) was 79.1%, the Activity (MDA-MB-435) was 97.5% and the Activity (SK-MEL-2) was 49.8%. For the same molecule, the Activity (SK-MEL-28) was 103%, the Activity (SK-MEL-5) was 74.8% and the Activity (UACC-62) was 88.9%. It also gave an Activity (IGROV-1) of 80%, an Activity (OVCAR-3) of 84.2% and an Activity (OVCAR-4) of 71.9%. For the same molecule, the Activity (OVCAR-5) was 114.7%, the Activity (OVCAR-8) was 78.6% and the Activity (NCI/ADR-RES) was 83.4%. It also gave an Activity (SK-OV-3) of 77%, an Activity (786-0) of 93.7% and an Activity (A498) of 81%. The Activity (ACHN) was 63.2%, the Activity (CAKI-1) was 73.8% and the Activity (RXF 393) was 83.2%. The Activity (SN12C) was 80.7%, the Activity (TK-10) was 55.3% and the Activity (UO-31) was 64.4%. It also gave an Activity (PC-3) of 65.7%, an Activity (DU-145) of 85% and an Activity (MCF7) of 71.1%. For the same molecule, the Activity (MDA-MB-231) was 81.2%, the Activity [2] was 80.5% and the Activity (T47D) was 61.7%. The Activity (MDA-MB-468) was 51.7%.
Molecule `O=C1/C(=C\c2cn(Cc3ccccc3)c3ccccc23)c2ccccc2N1Cc1ccccc1` has an Activity (HL-60(TB)) of 103.6%, an Activity (K562) of 95.2% and an Activity (MOLT-4) of 98.9%. The Activity [1] was 76.9%, the Activity (SR) was 96.6% and the Activity (A549) was 81.6%. It also gave an Activity (EKVX) of 85.2%, an Activity (HOP-62) of 90.9% and an Activity (NCI-H23) of 88.6%. For the same molecule, the Activity (NCI-H322M) was 103.8%, the Activity (NCI-H460) was 88.6% and the Activity (NCI-H522) was 31.8%. For the same molecule, the Activity (COLO 205) was 89.8%, the Activity (HCT-116) was 64.7% and the Activity (HCT-15) was 77.7%. The Activity (HT-29) was 90%, the Activity (KM12) was 87.9% and the Activity (SW-620) was 97.1%. It also gave an Activity (SF-268) of 92.3%, an Activity (SF-295) of 108.8% and an Activity (SF-539) of 94.7%. The Activity (SNB-19) was 106.1%, the Activity (SNB-75) was 89.5% and the Activity (U-251) was 92.9%. The Activity (LOX IMVI) was 84%, the Activity (Malme-3M) was 121.4% and the Activity (M14) was 96.6%. It also gave an Activity (MDA-MB-435) of 110.5%, an Activity (SK-MEL-2) of 86.4% and an Activity (SK-MEL-28) of 104.8%. The Activity (SK-MEL-5) was 84.4%, the Activity (UACC-62) was 82.6% and the Activity (IGROV-1) was 66.8%. It also gave an Activity (OVCAR-3) of 84.3%, an Activity (OVCAR-4) of 84.4% and an Activity (OVCAR-5) of 106.7%. For the same molecule, the Activity (OVCAR-8) was 88.9%, the Activity (NCI/ADR-RES) was 92% and the Activity (SK-OV-3) was 92.4%. It also gave an Activity (786-0) of 99.1%, an Activity (A498) of 96.6% and an Activity (ACHN) of 85.4%. It also gave an Activity (CAKI-1) of 72%, an Activity (RXF 393) of 73.5% and an Activity (SN12C) of 104%. The Activity (TK-10) was 85.3%, the Activity (UO-31) was 82.3% and the Activity (PC-3) was 80.8%. It also gave an Activity (DU-145) of 100.2%, an Activity (MCF7) of 3.6% and an Activity (MDA-MB-231) of 100.6%. It also gave an Activity [2] of 96%, an Activity (T47D) of 57% and an Activity (MDA-MB-468) of 46.6%.
